From ChEMBL document CHEMBL5038580 (J Med Chem, 2022)
Calls of active or inactive are those of the source. The calls are words filed in the database; no cut-off is given here. Residues, ends and D or L forms follow the SMILES beside them.

Legend:
Mus musculus = test: Antiviral activity against MERS-COV infected in BALB/c mouse at 0.023 mmol/kg, iv measured upto 12 hrs; type: functional, organism-based; conditions: time hrs <=12
How it was run: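 Peptide in PBS (pH 7.4) was given at 0.023 mmol/kg i.v. to three male BALB/c mice aged 8 weeks. Sera were tested in a 2 h S-mediated fusion assay with Huh-7 target cells. The serum dilution giving 50% fusion inhibition was calculated. Significance by Student's t test.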

Huh-7 = test: Cytotoxicity against human Huh7 cells incubated for 48 hrs by CCK-8 assay; type: functional
How it was run: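 Huh-7 cells (100 μL at 1 × 10^5 cells/mL) were preincubated 12 h at 37 °C, 5% CO2. Serially diluted peptide was added for 48 h, with a no-peptide blank and a Triton X-100 positive control. CCK-8 was added for 2 h and absorbance read at 450 nm. Three independent experiments, mean ± SD.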

in vitro [1] = conditions: human, RD cells
Human coronavirus OC43 [2] = test: Antiviral activity against HCoV-OC43 assessed as reduction in viral infection preincubated for 30 mins followed by RD cells addition and measured after 3 days by CCK-8 assay; type: functional; conditions: Betacoronavirus 1, OC43, RD
How it was run: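 HCoV-OC43 (100 TCID50) was mixed with diluted peptides for 30 min at 37 °C, then added to RD cells. After 3 days, cytopathic effect was read by CCK-8. Three independent experiments, mean ± SD.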

Human coronavirus OC43 [3] = test: Antiviral activity against HCoV-OC43 assessed as inhibition of viral S-protein mediated cell-cell fusion in Huh7 cells preincubated for 30 mins followed by cell addition and measured after 24 hrs; type: functional, cell-based; conditions: Betacoronavirus 1, OC43, Huh-7
How it was run: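 Effector HEK293T cells were transfected with an OC43 spike/GFP plasmid and harvested after 36 h. They were preincubated with diluted peptides at 37 °C for 30 min, then co-incubated with Huh-7 target cells in the presence of trypsin for 24 h. Inhibition was calculated from counts of fused and unfused cells. Three independent experiments, mean ± SD.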

SARS-CoV-2 [4] = test: Antiviral activity against SARS-CoV-2 transfected in 293T cells assessed as inhibition of viral S protein mediated membrane fusion to 293T/ACE2 cells at 20 uM incubated for 24 hrs by fluorescence microscopy analysis; type: functional, organism-based; conditions: Severe acute respiratory syndrome coronavirus 2, HEK-293T
How it was run: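 Single-concentration screen at 20 μM. Effector 293T cells expressing S/EGFP (10^4) were added to ACE2-293T target cells (10^5/well) and co-incubated at 37 °C for 24 h. Fusion was scored by fluorescence microscopy from counts of fused and unfused cells.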

SARS-CoV-2 [5] = test: Antiviral activity against SARS-CoV-2 transfected in 293T cells assessed as inhibition of viral S protein mediated membrane fusion to 293T/ACE2 cells incubated for 24 hrs by fluorescence microscopy analysis; type: functional, organism-based, HEK293T; conditions: Severe acute respiratory syndrome coronavirus 2, HEK-293T
How it was run: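 Effector 293T cells were transfected with an S/EGFP plasmid for 48 h and collected in FBS-free DMEM. ACE2-293T target cells (10^5/well) were plated 6–8 h before fusion. Effector cells (10^4) were added with graded peptide dilutions and co-incubated at 37 °C for 24 h. Percent inhibition was calculated from fused and unfused cell counts under fluorescence microscopy.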

[6] = tested on: Human immunodeficiency virus 1; test: Antiviral activity against HIV 1 JRFL subtype B assessed as inhibition of viral entry preincubated for 30 min followed by U87-CD4-[…] positive cells addition and culture medium replacement after 12 hrs post infection and measured after 48 hrs by luciferase assay; type: functional, organism-based; conditions: Human immunodeficiency virus 1, JRFL subtype B
How it was run: (§1)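 U87 CD4+ CCR5+ cells (1 × 10^4/well) were seeded and grown for 12 h at 37 °C, 5% CO2. Diluted peptides were mixed with pseudovirus for 30 min at 37 °C and then put on the cells. Medium was replaced 12 h post-infection. Cells were lysed 48 h later and luciferase was read. Three independent experiments, mean ± SD.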

[7] = tested on: Human immunodeficiency virus 1; test: Antiviral activity against HIV-1 IIIB assessed as inhibition of HIV-1 Env mediated cell-cell fusion in MT-2 cells preincubated for 30 mins followed by cell addition and measured after 2 hrs by calcein AM staining based fluorescence microscopy; type: functional, organism-based; conditions: Human immunodeficiency virus 1, IIIB, MT2
How it was run: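 H9/HIV-1 IIIB cells were labelled with Calcein AM for 30 min at 37 °C, washed, and resuspended in RPMI/10% FBS. They were incubated with diluted peptides for 30 min at 37 °C. MT-2 cells (1 × 10^5) were then added and cultured for 2 h at 37 °C. Fused cells were counted by fluorescence microscopy and IC50 was calculated. Three independent experiments.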

[8] = tested on: Human immunodeficiency virus 1; test: Antiviral activity against HIV 1 IIIB([…]) incubated overnight by ELISA analysis; type: functional, organism-based
How it was run: (§2)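 Peptides were diluted in FBS-free RPMI 1640 and mixed with 100 TCID50 HIV-1 IIIB. MT-2 cells (10^4) were added and cultured overnight at 37 °C, then medium was changed to RPMI/10% FBS. After 3 more days, supernatants were lysed with 5% Triton X-100 and p24 was measured by ELISA. IC50 calculated from three independent experiments.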

[9] = tested on: Human immunodeficiency virus 1; test: Antiviral activity against HIV 1 25710-2 subtype C assessed as inhibition of viral entry preincubated for 30 min followed by U87-CD4-[…] positive cells addition and culture medium replacement after 12 hrs post infection and measured after 48 hrs by luciferase assay; type: functional, organism-based; conditions: Human immunodeficiency virus 1, 25710-2 subtype C; how it was run: as §1
[10] = tested on: Human immunodeficiency virus 1; test: Antiviral activity against HIV 1 BaL(R5) incubated overnight by ELISA analysis; type: functional, organism-based; conditions: Human immunodeficiency virus 1, BaL(R5)
How it was run: as §2, with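 “HIV-1 BaL. CEMx174 5.25 M7” for “HIV-1 IIIB. MT-2”, “After 6” for “After 3”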

in vitro [11] = conditions: human, MT2 cells

Molecule: CC[C@H](C)[C@H](NC(=O)[C@H](Cc1ccc(O)cc1)NC(=O)[C@H](CO)NC(=O)[C@H](CCC(=O)O)NC(=O)[C@H](CCC(=O)O)NC(=O)[C@H](CC(C)C)NC(=O)[C@H](CCCCN)NC(=O)[C@H](CCCCN)NC(=O)[C@@H](NC(=O)[C@@H](NC(=O)[C@H](CCC(=O)O)NC(=O)[C@H](CCC(=O)O)NC(=O)[C@H](CC(C)C)NC(=O)[C@H](CCCCN)NC(=O)[C@H](CCCCN)NC(=O)[C@H](CCSC)NC(=O)[C@H](CCC(=O)O)NC(=O)[C@H](Cc1ccc(O)cc1)NC(=O)[C@H](CCC(=O)O)NC(=O)[C@H](CC(C)C)NC(=O)[C@H](CC(=O)O)NC(=O)[C@H](CC(C)C)NC(=O)[C@H](CC(C)C)NC(=O)[C@@H](NC(=O)[C@@H](NC(=O)[C@H](CC(N)=O)NC(=O)[C@@H](NC(=O)[C@H](CCC(N)=O)NC(=O)[C@@H](NC(=O)[C@H](CC(C)C)NC(=O)[C@H](CO)NC(C)=O)[C@@H](C)O)[C@@H](C)CC)[C@@H](C)O)[C@@H](C)O)C(C)C)C(C)C)C(=O)N[C@@H](CC(=O)O)C(=O)N[C@@H](CC(C)C)C(=O)N[C@@H](CCCCN)C(=O)N[C@@H](CCC(=O)O)C(=O)N[C@@H](CC(C)C)C(N)=O
- Activity (Mus musculus): Active
- CC50 (Huh-7): > 50000 nM

Molecule: CC[C@H](C)[C@H](NC(=O)[C@H](C)NC(=O)[C@H](CCC(=O)O)NC(=O)[C@H](CCC(=O)O)NC(=O)[C@H](CC(C)C)NC(=O)[C@H](CCCCN)NC(=O)[C@H](CCCCN)NC(=O)[C@H](CCSC)NC(=O)[C@H](CCC(=O)O)NC(=O)[C@H](Cc1ccc(O)cc1)NC(=O)[C@H](CCC(=O)O)NC(=O)[C@H](CC(C)C)NC(=O)[C@H](CC(=O)O)NC(=O)[C@H](CC(C)C)NC(=O)[C@H](Cc1ccccc1)NC(=O)[C@@H](NC(=O)[C@@H](NC(=O)[C@H](CC(N)=O)NC(=O)[C@@H](NC(=O)[C@H](CCC(N)=O)NC(=O)[C@H](CC(=O)O)NC(=O)[C@H](CC(C)C)NC(=O)[C@H](CO)NC(C)=O)[C@@H](C)CC)C(C)C)[C@@H](C)O)C(=O)N[C@@H](CCCCN)C(=O)N[C@@H](CCCCN)C(=O)N[C@@H](CC(C)C)C(=O)N[C@@H](CCC(=O)O)C(=O)N[C@@H](CCC(=O)O)C(=O)N[C@@H](CO)C(=O)N[C@@H](Cc1ccc(O)cc1)C(=O)N[C@H](C(=O)N[C@@H](CC(=O)O)C(=O)N[C@@H](CC(C)C)C(=O)N[C@@H](CCCCN)C(=O)N[C@@H](CCC(=O)O)C(=O)N[C@@H](CC(C)C)C(N)=O)[C@@H](C)CC
- CC50 at 48 h (in vitro [1]): > 40000 nM
- IC50 (Human coronavirus OC43 [2]): 970 nM
- IC50 (Human coronavirus OC43 [3]): 280 nM
- Activity (SARS-CoV-2 [4]): Active

Molecule: CC[C@H](C)[C@H](NC(C)=O)C(=O)N[C@@H](CCC(=O)O)C(=O)N[C@@H](CCC(=O)O)C(=O)N[C@H](C(=O)N[C@H](C(=O)N[C@@H](CCCCN)C(=O)N[C@@H](CCCCN)C(=O)N[C@H](C(=O)N[C@@H](Cc1c[nH]cn1)C(=O)N[C@@H](Cc1c[nH]cn1)C(=O)N[C@H](C(=O)N[C@@H](CCC(=O)O)C(=O)N[C@@H](CCCNC(=N)N)C(=O)N[C@@H](C)C(=O)N[C@H](C(=O)N[C@@H](CCC(=O)O)C(=O)N[C@@H](C)C(=O)N[C@@H](CCC(N)=O)C(=O)N[C@@H](CCC(N)=O)C(=O)N[C@@H](CCCCN)C(=O)N[C@@H](CC(C)C)C(=O)N[C@@H](CC(C)C)C(=O)N[C@@H](CCC(N)=O)C(=O)N[C@@H](CC(C)C)C(=O)N[C@H](C(=O)N[C@H](C(=O)N[C@@H](Cc1c[nH]c2ccccc12)C(=O)NCC(=O)N[C@H](C(=O)N[C@@H](CCCCN)C(=O)N[C@@H](CCC(N)=O)C(=O)N[C@@H](CC(C)C)C(=O)N[C@@H](CCC(N)=O)C(=O)N[C@@H](C)C(=O)N[C@@H](CCCNC(=N)N)C(=O)N[C@H](C(=O)N[C@@H](CC(C)C)C(N)=O)[C@@H](C)CC)[C@@H](C)CC)C(C)C)[C@@H](C)O)[C@@H](C)CC)[C@@H](C)CC)[C@@H](C)CC)C(C)C)[C@@H](C)CC (Ac-IEEIVKKIHHIERAIEAQQKLLQLTVWGIKQLQARIL-NH2)
- IC50 (Human coronavirus OC43 [2]): > 20000 nM
- IC50 (SARS-CoV-2 [5]): > 20000 nM
- IC50 (Human coronavirus OC43 [3]): > 20000 nM
- IC50 [6]: 353 nM
- IC50 [7]: 472 nM
- IC50 [8]: 18.5 nM
- IC50 [9]: 298 nM
- IC50 [10]: 176 nM

Molecule: enfuvirtide
- CC50 at 48 h (in vitro [11]): > 10000 nM
- IC50 [6]: 7.86 nM
- IC50 [7]: 24 nM
- IC50 [8]: 17.8 nM
- IC50 [9]: 11.5 nM
- IC50 [10]: 1.58 nM
